Laboratory results from ChEMBL document CHEMBL1127686, “Synthesis of selective non-Ca(2+)-mobilizing inhibitors of D-myo-inositol 1,4,5-trisphosphate 5-phosphatase” (J Med Chem, 1994).
Several values for one entry are separate records, joined by “and”; a condition that tells them apart may be missing. Identical values can stand only once.

Experiments:
[1] = Competitive inhibition of Inositol 1,4,5-trisphosphate 5-phosphatase; design: species or system Homo sapiens
Homo sapiens [2] = organism: Homo sapiens; assay: (§1) Competitive inhibition of human erythrocyte membrane Ins(1,4,5)P3 5-phosphatase
Method in brief: (§2)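 Ins(1,4,5)P3 5-phosphatase from human erythrocyte membrane; Ki determined by a previously described method, taken as the mean of at least three experiments.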

Homo sapiens [3] = organism: Homo sapiens; assay: Tested for Ca+2 potency in human neuroblastoma cells; format: functional
Method in brief: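 Ca2+ release from intracellular stores measured in electrically permeabilized human neuroblastoma cells; potency expressed as EC50.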

[4] = Tested for binding affinity against human erythrocyte 5-phosphatase
[5] = Binding affinity for Inositol 1,4,5-trisphosphate kinase
Method in brief: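 Crude rat brain Ins(1,4,5)P3 3-kinase; inhibition of [3H]Ins(1,4,5)P3 phosphorylation measured; Km for Ins(1,4,5)P3 0.6 μM; Ki determined by a previously described method.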

[6] = as §1; method in brief: as §2
[7] = Tested for binding affinity against Ins(1,4,5)-P3 5-phosphatase; design: species or system Homo sapiens

O=P(O)(O)O[C@@H]1[C@H](O)[C@H](O)[C@@H](OP(=O)(O)O)[C@H](OP(=O)(O)O)[C@H]1O [INS(1,4,5)P3]
Ki [1]: 39 µM | Km (Homo sapiens [2]): 40 µM | EC50 (Homo sapiens [3]): 120 nM | Ki [4]: 124 µM

OC1C(O)C(OP(O)(O)=S)C(OP(O)(O)=S)C(O)C1OP(O)(O)=S (stereo in doubt; 24)
Ki [5]: 247 µM | Ki [4]: 0.3 µM

OC1C(O)C(OP(O)(O)=S)C(OP(O)(O)=S)C(O)C1OP(O)(O)=S (stereo in doubt)
Ki [6]: 1700 nM | Ki [5]: 1.46 µM

O=C(O)C(COP(=O)(O)O)OP(=O)(O)O (configuration not stated)
Ki [4]: 350 µM and 978 µM

O=P(O)(O)O[C@H]1[C@H](O)[C@@H](OP(=O)(O)O)[C@H](O)[C@@H](OP(=O)(O)O)[C@H]1O
Ki [1]: 45 µM

OC1C(OP(O)(O)=S)C(O)C(OP(O)(O)=S)C(O)C1OP(O)(O)=S (configuration not stated)
Ki [7]: 430 nM

OC1C(O)C(OP(O)(O)=S)C(OP(O)(O)=S)C(O)C1OP(O)(O)=S (configuration not stated)
Ki [7]: 500 nM
